In data set [1] the target is T1, Aldo-keto reductase family 1 member B1 (Homo sapiens, UniProt P15121). The data set is described as follows: Inhibition of human recombinant AKR1B1 expressed in Escherichia coli using DL-glyceraldehyde as substrate after 5 mins by spectrophotometry. Put shortly:
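Enzyme inhibition was tested with recombinant human AKR1B1, using the natural substrate glyceraldehyde.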

The target in data set [2] is Aldo-keto reductase family 1 member B1 (Mus musculus) (UniProt P45376). Put plainly: Inhibition of AKR1B1 in mouse RAW264.7 cells assessed as inhibition of sorbitol accumulation at 50 uM after 24 hrs by colorimetric assay. Format: cell-based. Put shortly:
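Raw264.7 murine macrophages were incubated with compound for 24 h, then harvested. Intracellular sorbitol accumulation served as the read-out of AKR1B1 activity.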

The target in data set [3] is Aldo-keto reductase family 1 member B10 (Homo sapiens) (UniProt O60218). The data set is described as follows: Inhibition of AKR1B10 (unknown origin) using DL-glyceraldehyde as substrate at 15 uM after 5 mins by spectrophotometry.
Data set [4] concerns the target T2, Aldo-keto reductase family 1 member A1 (Homo sapiens) (UniProt P14550).
T2 sequence (whole entry): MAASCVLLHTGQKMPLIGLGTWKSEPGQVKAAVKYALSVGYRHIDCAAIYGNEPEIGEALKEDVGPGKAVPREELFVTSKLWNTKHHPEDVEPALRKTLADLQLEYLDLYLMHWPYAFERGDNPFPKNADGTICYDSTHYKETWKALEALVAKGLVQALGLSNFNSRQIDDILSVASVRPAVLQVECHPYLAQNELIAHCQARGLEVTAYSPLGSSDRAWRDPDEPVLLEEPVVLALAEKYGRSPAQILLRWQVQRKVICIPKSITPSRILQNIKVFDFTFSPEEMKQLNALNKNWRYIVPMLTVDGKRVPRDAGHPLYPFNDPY
Put plainly: Inhibition of AKR1A1 (unknown origin) using DL-glyceraldehyde as substrate at 15 uM after 5 mins by spectrophotometry.

Data set [5] is described as follows: Stability of the compound in aqueous sulfuric acid solution assessed as compound remaining at 250 uM at pH 0.33 at 80 degC after 6 days by HPLC analysis. Format: physicochemical. Conditions: read-out: Stability. Put shortly:
(§1)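 Compound kept in aqueous sulfuric acid (pH = 0.33) with heating at 80 °C. Intact compound remaining was quantified by HPLC against calibration curves.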

The target of data set [6] is T1, Aldo-keto reductase family 1 member B1. Put plainly: Inhibition of human AKR1B1 expressing in PAR40 C57BL6 mouse lens assessed as inhibition of glucose-induced sorbitol accumulation at 25 to 50 uM after 72 hrs by colorimetric assay. Conditions: Lens of camera-type eye. Put shortly: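 Lenses were taken from transgenic mice overexpressing human AKR1B1, and from wild-type mice. They were cultured ex vivo with 27.5 mM glucose and given vehicle (H₂O) or compound at 25 and 50 μM for 72 h. Sorbitol accumulation was measured.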

The nature of data set [7]: Drug degradation in aqueous sulfuric acid solution at 250 uM at pH 0.33 at 80 degC after 15 mins by HPLC analysis. Type of data set: physicochemical. The following applies: read-out: Drug degradation. Put shortly:
as §1

The nature of data set [8]: Drug degradation in aqueous sulfuric acid solution at 250 uM at pH 0.33 at 80 degC after 30 mins by HPLC analysis. Type of data set: physicochemical. Conditions: buffer, pH 0.33, 0.5 h. Put shortly:
as §1

The source made the active and inactive calls. The rule behind the calls is not given here.

As a reminder, the inhibition is the relative decrease from the control value, in per cent. By IC50 is commonly meant the concentration that gives 50% inhibition.

Aldo-keto reductase family 1 member B10 (Homo sapiens), sequence (O60218 whole entry, looked up): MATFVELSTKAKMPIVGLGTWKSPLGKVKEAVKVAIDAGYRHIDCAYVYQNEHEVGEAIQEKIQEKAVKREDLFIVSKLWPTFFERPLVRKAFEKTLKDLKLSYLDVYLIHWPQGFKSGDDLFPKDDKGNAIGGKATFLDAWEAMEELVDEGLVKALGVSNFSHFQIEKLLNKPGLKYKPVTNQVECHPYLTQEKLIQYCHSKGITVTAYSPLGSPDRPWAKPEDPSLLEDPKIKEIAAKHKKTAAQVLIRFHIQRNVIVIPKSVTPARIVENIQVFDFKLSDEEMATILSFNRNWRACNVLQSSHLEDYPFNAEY

Consider `OC[C@H]1O[C@@H](n2cc(-c3cc(O)c(O)c(O)c3)nn2)[C@H](O)[C@@H](O)[C@@H]1O`, for which the inhibition result in data set [1] was “inactive”.
Still for that read-out and setting: in the case of `OC[C@H]1O[C@@H](OCCc2cc(O)c(O)c(O)c2)[C@H](O)[C@@H](O)[C@@H]1O` it was “inactive”.
Take `OC[C@H]1O[C@@H](OCCCc2cc(O)c(O)c(O)c2)[C@H](O)[C@@H](O)[C@@H]1O`: the inhibition entry in data set [1] was “inactive”.
On the same count and under the same terms, the value for `OC[C@H]1O[C@@H](OCc2cn(Cc3cc(O)c(O)c(O)c3)nn2)[C@H](O)[C@@H](O)[C@@H]1O` was “inactive”; that for `O=C(Cc1cc(O)c(O)c(O)c1)N[C@@H]1O[C@H](CO)[C@@H](O)[C@H](O)[C@H]1O` was “inactive”.
As for `O=C(N[C@@H]1O[C@H](CO)[C@@H](O)[C@H](O)[C@H]1O)c1cc(O)c(O)c(O)c1`, the values for the inhibition in data set [2] and in data set [6] were 50% and 80%, respectively. In addition, the 50% inhibitory concentration (IC50) in data set [1] amounted to 9 µM. In addition, the inhibition entry in data set [3] and in data set [4] was “inactive” throughout. Also, in data set [5], the remaining at 144 h, 250 µM amounted to 96%.
Consider `O=C(O[C@@H]1O[C@H](CO)[C@@H](O)[C@H](O)[C@H]1O)c1cc(O)c(O)c(O)c1`, for which the inhibition in data set [2] is 50%; in data set [6], 74%. For the same compound, in data set [1], the IC50 turned out to be 8 µM. In addition, the inhibition result in data set [3] and in data set [4] was “inactive” in each case. In data set [7], the degraded at 0.25 h, 250 µM was found to be 76%. For the same compound, the Stability entry in data set [8] was “Unstable”.

(Values after ChEMBL document CHEMBL3108697, “Design of an amide N-glycoside derivative of β-glucogallin: a stable, potent, and specific inhibitor of aldose reductase” (J Med Chem, 2014).)
